# Source: PubChem BioAssay
# Calls of active or inactive are those of the source.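 The calls were made as follows, unless noted: active = visually confirmed hit in the image check and inhibition above 20%; inconclusive = visually confirmed hit but inhibition not above 20%; inactive = no visual hit in the image check.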
# What was measured:
# [1] = inhibitors of TNFa-induced NFkB p65 translocation, primary screen, imaging, HUVEC, MLSMR starter and 10KST1 sets (AID 438;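 active = inhibition above 20% together with a positive visual image hit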;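 also: compound added about 3h40 before a 20 min TNFalpha stimulation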;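 as to inhibition: signal is the nuclear over cytoplasmic p65 intensity ratio per well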); conditions: HUVEC TNFa-induced p65 nuclear translocation; cell count: measured here: nuclei count (cytotoxicity indicator), at 2.08 µM; inhibition: at 2 µM, stronger effect = higher value, 0% TNFa-plus-vehicle, 100% no-TNFa wells
# [2] = reduction of polyQ htt aggregates in cells – imaging, exon1htt(103Q)mCFP cells, high-content imaging, primary screen (AID 483;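 active = visual image review flags a hit and inhibition of aggregation exceeds 20%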;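 also: compound exposure lasted 3 days before fixation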;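 as to nuclei count: percent of the per-plate median nuclei count of sample wells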); conditions: exon1htt(103Q)mCFP cell line, aggregate imaging, at 2 µM; inhibition of aggregation: stronger effect = higher value; nuclei count: measured here: cell count, toxicity
# [3] = endothelial E-selectin expression blockers – imaging, HUVEC, immunofluorescence, MLSMR starter and 10KST1 sets, primary screen (AID 487); conditions: HUVEC TNFalpha-induced E-selectin immunofluorescence imaging, at 2 µM; inhibition: stronger effect = higher value; nuclei count: measured here: cell number, toxicity;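 as to inhibition: signal is fraction of cell area covered by stained E-selectin grains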;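 as to nuclei count: 100% = median nuclei count of all wells on the same plate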
# [4] = target: Voltage-gated potassium channel subunit beta-2 (Rattus norvegicus) (UniProt P62483); test: inhibitors of rat Kvbeta2 reductase activity – biochemical, NADPH fluorescence, primary screen (AID 622;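 active = fluorescence slope higher than the sample average by over 3 SD, cut at about -0.22 in these data, passing the limit was not always enough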;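 also: slope of raw intensity against log time taken from 70 to 1610 s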); conditions: recombinant KvBeta, 4-cyanobenzaldehyde reduction, at 10 µM, stronger effect = higher value
# [5] = target: Voltage-gated potassium channel subunit beta-2 (Rattus norvegicus) (UniProt P62483); test: enhancers of rat Kvbeta2 NADPH turnover – biochemical, NADPH fluorescence, primary screen (AID 623;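 active = NADPH fluorescence slope more negative than the mean of all samples by about 3 SD, 99.7% confidence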;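 also: fluorescence intensity change per second fitted from 20 to 320 s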); conditions: Recombinant KvBeta, NADPH fluorescence decrease slope, 10 min; at 10 µM; stronger effect = lower value
# [6] = target: Muscarinic acetylcholine receptor M4 (Homo sapiens) (UniProt P08173); test: M4-linked GIRK flux change, two-sided – cell-based, HEK293 M4/GIRK, thallium flux, BTC-AM, M4 allosteric agonist project, primary screen (AID 625;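 active = fluorescence slope after compound addition differing from the mean of all tested samples at 99.7% confidence, mostly higher but some lower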;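 also: thallium influx through GIRK channels coupled to M4 in HEK293 cells with BTC-AM dye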); conditions: at 10 µM, actives lie on both sides
# Method in brief: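 Material – HEK293 cells with M4 receptor and GIRK channels · Buffer or medium – pH 7.3 thallium assay buffer · Doses – one dose, 10 µM final · Timing – cells overnight at 37 °C, BTC-AM loading 1 h, reads 2 min total · Measured by – kinetic fluorescence with BTC-AM dye · Controls – carbachol and DMSO controls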
# [7] = blockers of RIG-like receptor reporter activation – cell-based, Sendai virus stimulus, luciferase, 10K MLSCN set, TLR/RLR signaling modifier project, primary screen (AID 602276;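 active = inhibition at or above 50% at 10 µM; inactive = inhibition below 50%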;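 also: firefly luciferase from ISG56 promoter only with Renilla not read in this screen; 0% = Sendai virus plus DMSO and 100% = medium plus DMSO without virus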); conditions: HEK293 RL24 IRF3 luciferase reporter, at 10 µM, stronger effect = higher value
# [8] = TLR3 IRF3 reporter activation blockers – cell-based, poly I:C stimulus, luciferase, 10K MLSCN set, primary screen (AID 602277;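 active = inhibition of the reporter signal at or above 50%; inactive = inhibition below 50%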); conditions: HEK293-TLR3 RL24 IRF3 luciferase reporter, at 10 µM, stronger effect = higher value
# Chain of Voltage-gated potassium channel subunit beta-2 (Rattus norvegicus) (P62483 whole entry, looked up): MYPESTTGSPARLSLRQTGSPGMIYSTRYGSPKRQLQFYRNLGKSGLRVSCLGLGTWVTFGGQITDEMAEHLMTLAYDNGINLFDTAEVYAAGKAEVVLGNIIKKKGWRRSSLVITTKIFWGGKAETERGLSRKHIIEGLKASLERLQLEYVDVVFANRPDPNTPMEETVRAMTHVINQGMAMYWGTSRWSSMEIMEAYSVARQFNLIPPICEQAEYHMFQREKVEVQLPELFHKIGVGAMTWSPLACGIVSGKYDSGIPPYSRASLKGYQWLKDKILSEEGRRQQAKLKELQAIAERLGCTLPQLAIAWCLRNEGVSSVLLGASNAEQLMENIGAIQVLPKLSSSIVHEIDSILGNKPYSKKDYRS
# Chain of Muscarinic acetylcholine receptor M4 (Homo sapiens) (P08173 whole entry, looked up): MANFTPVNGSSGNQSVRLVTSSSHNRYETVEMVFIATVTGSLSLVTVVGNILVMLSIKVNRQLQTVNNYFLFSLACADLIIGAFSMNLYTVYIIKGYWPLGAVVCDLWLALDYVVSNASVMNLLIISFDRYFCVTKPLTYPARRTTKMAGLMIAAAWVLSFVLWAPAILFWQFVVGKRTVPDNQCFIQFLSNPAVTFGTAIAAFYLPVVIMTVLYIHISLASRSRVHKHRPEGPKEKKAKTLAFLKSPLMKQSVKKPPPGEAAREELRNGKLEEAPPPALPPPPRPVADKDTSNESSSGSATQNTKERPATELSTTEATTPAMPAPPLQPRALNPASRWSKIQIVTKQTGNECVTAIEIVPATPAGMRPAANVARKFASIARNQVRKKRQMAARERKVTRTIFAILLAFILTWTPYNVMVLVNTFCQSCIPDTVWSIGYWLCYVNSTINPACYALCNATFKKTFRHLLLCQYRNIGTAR
SMILES,cell count [1],inhibition [1],inhibition of aggregation [2],nuclei count [2],inhibition [3],nuclei count [3],fluorescence slope [4],NADPH fluorescence slope [5],fluorescence slope [6],inhibition [7],inhibition [8]
COC(=O)c1sc(NC(=O)COc2ccccc2OC)nc1C,368,-4.7% (inactive),-9.7% (inactive),96.7%,-153% (inactive),122%,-0.229 (inactive),-2.1e-05 (inactive),0.00636 (inactive),9.11% (inactive),2.53% (inactive)
O=C(OCC(=O)c1c[nH]c2ccccc12)C1=COCCO1,579,-6.9% (inactive),-9.2% (inactive),100%,-1% (inactive),69.3%,-0.271 (inactive),-5.8e-05 (inactive),0.00653 (inactive),-19.9% (inactive),-100% (inactive)
CC(Oc1ccc(Cl)cc1Cl)c1nc(-c2ccc(NC(=O)c3cccnc3)cc2)no1 (stereo not given),413,6.5% (inactive),-6.9% (inactive),89.5%,-60.6% (inactive),112%,-0.641 (inactive),4.9e-05 (inactive),0.00494 (inactive),1.84% (inactive),-74.3% (inactive)
CCOc1ccc(NC(=O)CSc2nnnn2CC(=O)O)cc1,482,-1.4% (inactive),-19.1% (inactive),112%,-110% (inactive),122%,-0.561 (inactive),-4.1e-05 (inactive),0.00555 (inactive),10.5% (inactive),14.4% (inactive)
Cc1n[nH]c(C)c1S(=O)(=O)N1CCN(c2ccccn2)CC1,407,-8.5% (inactive),12.4% (inactive),76%,-43.6% (inactive),108%,-0.485 (inactive),5e-05 (inactive),0.00681 (inactive),-0.889% (inactive),2.25% (inactive)
Cc1ccc(S(=O)(=O)NCCc2ccncc2)cc1,560,-1.9% (inactive),6.8% (inactive),92.8%,-47.2% (inactive),106%,-0.578 (inactive),-5.6e-05 (inactive),0.00601 (inactive),7.81% (inactive),17.1% (inactive)
O=C(CN1CCN(c2ncc(C(F)(F)F)cc2Cl)CC1)Nc1ccc2c(c1)OCO2,407,-5.7% (inactive),4.8% (inactive),106%,-11.6% (inactive),104%,-0.559 (inactive),-4.3e-05 (inactive),0.00584 (inactive),7.72% (inactive),11.6% (inactive)
COc1cc(NC(=O)c2cc(-n3cnnc3)ccc2Cl)cc(OC)c1,224,-8.1% (inactive),-12.2% (inactive),97.9%,-46.1% (inactive),95.5%,-0.479 (inactive),-8.2e-05 (inactive),0.00479 (inactive),15.2% (inactive),17.9% (inactive)
Cc1cc2c(s1)c1cnn(CC(=O)NCCc3ccccc3)c(=O)c1n2C,279,17.5% (inactive),-21.4% (inactive),104%,-76.9% (inactive),102%,-0.236 (inactive),-7.6e-06 (inactive),0.00662 (inactive),15.1% (inactive),-1.81% (inactive)
CC(=O)N1CCc2cc(S(=O)(=O)NC(CC(C)C)C(=O)N3CCn4c3nc3ccccc34)ccc21 (stereo not given),292,3.6% (inactive),8.8% (inactive),104%,22.8% (inactive),63%,-0.329 (inactive),5e-05 (inactive),0.0063 (inactive),10.1% (inactive),9.41% (inactive)
N#Cc1c(N)nc(SCc2ccncc2)c(C#N)c1-c1cccs1,321,10.9% (inactive),-2.2% (inactive),32.8%,13.8% (inactive),107%,-0.529 (inactive),-2.3e-05 (inactive),0.0051 (inactive),26.1% (inactive),25.1% (inactive)
COc1ccc(S(=O)(=O)NC2CCCCC2)c(C)c1C,426,8.4% (inactive),-3% (inactive),101%,65.4% (inactive),108%,-0.557 (inactive),1.8e-05 (inactive),0.00523 (inactive),20.3% (inactive),26.9% (inactive)
COc1cc(NC(=O)Cc2cccs2)ccc1-n1cnnn1,299,0% (inactive),-26.9% (inactive),100%,-50.9% (inactive),112%,-0.543 (inactive),-3.6e-05 (inactive),0.00442 (inactive),18.4% (inactive),21.1% (inactive)
O=S(=O)(c1ccccc1)N1CCSC1c1ccco1 (stereo not given),444,1.2% (inactive),7% (inactive),100%,33.5% (inactive),102%,-0.555 (inactive),-4e-05 (inactive),0.00572 (inactive),-30.7% (inactive),-9.12% (inactive)
CC(NC(=O)OCc1ccccc1)C(=O)N1CC(O)CC1C(=O)O (stereo not given),280,0.9% (inactive),2.6% (inactive),79.3%,26.8% (inactive),85.4%,-0.562 (inactive),-1.6e-05 (inactive),0.00618 (inactive),16.9% (inactive),22.2% (inactive)
O=C1CN(c2ccccc2F)C(=O)CN1c1ccccc1F,330,-2.3% (inactive),-2.1% (inactive),97.5%,-61.6% (inactive),89.8%,-0.476 (inactive),-3.1e-05 (inactive),0.00583 (inactive),14.9% (inactive),14.3% (inactive)
O=C1CSC(c2cn(-c3ccccc3)nc2-c2cccs2)N1CC1CCCO1 (stereo not given),453,-2.6% (inactive),10.2% (inactive),101%,-83.2% (inactive),117%,-0.534 (inactive),-3e-05 (inactive),0.00528 (inactive),18.7% (inactive),26.5% (inactive)
CCCCc1c(O)nc(SCC(=O)c2ccccc2)[nH]c1=O,375,1.7% (inactive),10.7% (inactive),90.4%,21.3% (inactive),95.1%,-0.561 (inactive),-8.5e-05 (inactive),0.00359 (inactive),14.2% (inactive),11.2% (inactive)
Nc1nc(-c2ccccc2Br)cs1,392,4.7% (inactive),-8.3% (inactive),110%,-133% (inactive),119%,-0.574 (inactive),-1.6e-05 (inactive),0.00573 (inactive),-14.5% (inactive),-27% (inactive)
COCCNC(=O)Cn1nc(C(F)(F)F)c(Br)c1C,376,1.1% (inactive),19.5% (inactive),65.4%,0.5% (inactive),92%,-0.548 (inactive),-4.9e-05 (inactive),0.00551 (inactive),3.89% (inactive),20.6% (inactive)
